# In ChEMBL document CHEMBL1139132, “N-caffeoylphenalkylamide derivatives as bacterial efflux pump inhibitors” (2007):
# Key:
# Type in all cases: functional
# Staphylococcus aureus [1] = experiment: Inhibition of NorA pump in fluoroquinolone-resistant Staphylococcus aureus SA1199B assessed as drug level causing 4-fold reduction of Norfloxacin MIC
# Summary of the method: (§1)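 SA-1199B, which overexpresses NorA, tested by dilution MIC. Norfloxacin MIC measured with and without added test agent. Potentiation expressed as the fold reduction of the norfloxacin MIC relative to norfloxacin alone, at the stated agent concentration.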
# Staphylococcus aureus [2] = experiment: Inhibition of NorA pump in fluoroquinolone-resistant Staphylococcus aureus SA1199B assessed as drug level causing reduction of Norfloxacin MIC; summary of the method: as §1
# Staphylococcus aureus [3] = experiment: Inhibition of NorA pump in fluoroquinolone-resistant Staphylococcus aureus SA1199B assessed as drug level causing 16-fold reduction of Norfloxacin MIC; summary of the method: as §1
# Staphylococcus aureus [4] = experiment: Antimicrobial activity against fluoroquinolone-resistant Staphylococcus aureus SA1199B
# Summary of the method: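 S. aureus SA-1199B, which overexpresses the NorA MDR efflux pump. MIC determined by the standard dilution method for aerobically growing bacteria.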
# Staphylococcus aureus [5] = experiment: Inhibition of NorA pump in fluoroquinolone-resistant Staphylococcus aureus SA1199B assessed as drug level causing 8-fold reduction of Norfloxacin MIC; summary of the method: as §1
# Staphylococcus aureus [6] = experiment: Inhibition of NorA pump in fluoroquinolone-resistant Staphylococcus aureus SA1199B assessed as drug level causing 2-fold reduction of Norfloxacin MIC; summary of the method: as §1
Compound,Activity (Staphylococcus aureus [1]) [µM],MIC (Staphylococcus aureus [4]) [µM],Activity (Staphylococcus aureus [5]) [µM],further results
COc1ccc(/C=C/C(=O)NCCc2ccccc2)cc1OC,322,,,
COc1ccc(CCC(=O)NCCc2ccc(O)c(O)c2)cc1OC,,,,Activity (Staphylococcus aureus [2]): 290 µM
COc1ccc(/C=C/C(=O)NCCc2c[nH]c3ccccc23)cc1OC,29,> 366,57,Activity (Staphylococcus aureus [3]): 286 µM
COc1ccc(/C=C/C(=O)NCCc2ccc(O)c(O)c2)cc1OC,146,,292,
COc1ccc(/C=C/C(=O)NCCc2ccc(OC)c(OC)c2)cc1OC,,,162,Activity (Staphylococcus aureus [6]): 54 µM
COc1cc(/C=C/C(=O)NCCc2ccc(O)c(O)c2)cc(OC)c1OC,268,,,
COc1ccc(/C=C/C(=O)NCCc2cc(O)c(O)c(O)c2)cc1OC,,356,,Activity (Staphylococcus aureus [2]): 56 µM
O=C(/C=C/c1ccccc1)NCCc1ccc(O)c(O)c1,70,> 452,,Activity (Staphylococcus aureus [3]): 353 µM
O=C(/C=C/c1ccc(O)c(O)c1)NCCc1ccc(O)c(O)c1,63,≥ 406,317,
CCn1cc(C(=O)O)c(=O)c2cc(F)c(N3CCNCC3)cc21 [NORFLOXACIN],,100,,
COC(=O)[C@H]1[C@H]2C[C@@H]3c4[nH]c5cc(OC)ccc5c4CCN3C[C@H]2C[C@@H](OC(=O)c2cc(OC)c(OC)c(OC)c2)[C@@H]1OC [RESERPINE],,,,"MIC (Staphylococcus aureus [5]; Staphylococcus aureus, SA1199B): 33 µM"
